Experimental data reported in ChEMBL document CHEMBL1821604, “Anticancer activity and cDNA microarray studies of a (RS)-1,2,3,5-tetrahydro-4,1-benzoxazepine-3-yl]-6-chloro-9H-purine, and an acyclic (RS)-O,N-acetalic 6-chloro-7H-purine” (Eur J Med Chem, 2011).

How the values were obtained:
[1] = Therapeutic index, ratio of IC50 for human MCF10A cells to IC50 for human MCF7 cells; format: cell-based; conditions: MCF10A cells (normal) versus MCF7 cells (cancer), read-out: Ratio IC50
How it was run: (§1)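 Each cell line grown in DMEM with 10% FBS, 37 °C, 5% CO₂. Cells seeded and allowed 24 h, then drug added in medium (≤0.1% v/v DMSO). Medium and drug renewed at day 3, cells kept 3 more days. Sulforhodamine-B read at 492 nm. IC₅₀ taken from semilog dose-response curves by linear interpolation, triplicate wells, at least twice. Index = IC₅₀ normal line / IC₅₀ cancer line.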

HT-29 [2] = experiment: Induction of apoptosis in human HT-29 cells assessed viable cells at IC50 after 48 hrs using annexin V-FITC staining by flow cytometry; format: functional
How it was run: (§2)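 Cells exposed 48 h to the compound at its IC₅₀ concentration, with 0.5% DMSO-only cells as control. Stained with annexin V-FITC plus propidium iodide, then flow cytometry. Gating: annexin+/PI− = early apoptotic; annexin+/PI+ = late apoptotic; PI only = dead/necrotic; double-negative = viable.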

HT-29 [3] = experiment: Cell cycle arrest in human HT-29 cells assessed as accumulation at G2/M phase at IC50 after 48 hrs using […] propidium iodide staining based FACS analysis; format: functional
MCF7 [4] = experiment: Down regulation of EFHC2 gene expression in human MCF7 cells at IC50 after 48 hrs by cDNA microarray technique relative to control; format: functional
How it was run: (§3)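 Cells (8 × 10⁶) were cultured in DMEM with 10% heat-inactivated FBS at 37 °C under 5% CO₂. They were exposed for 48 h to compound at its IC₅₀, with DMSO-treated parallel cultures as controls (final DMSO ≤0.1% v/v). Total RNA was isolated by trizol/chloroform phase separation, RNeasy column cleanup and on-column DNase, then quantified by OD260/OD280. Expression was profiled by cDNA microarray relative to control.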

MCF7 [5] = experiment: Cell cycle arrest in human MCF7 cells assessed as accumulation at S phase at IC50 after 48 hrs using annexin V-FITC and propidium iodide staining based FACS analysis; format: functional
MCF7 [6] = experiment: Induction of apoptosis in human MCF7 cells assessed late apoptotic cells at IC50 after 48 hrs using annexin V-FITC staining by flow cytometry; format: functional; how it was run: as §2
MCF7 [7] = experiment: Down regulation of GBP1 gene expression in human MCF7 cells at IC50 after 48 hrs by cDNA microarray technique relative to control; format: functional; how it was run: as §3
MCF7 [8] = experiment: Cell cycle arrest in human MCF7 cells assessed as accumulation at G2/M phase at IC50 after 48 hrs using annexin V-FITC and propidium iodide staining based FACS analysis; format: functional
MCF7 [9] = experiment: Cell cycle arrest in human MCF7 cells assessed as accumulation at G0/G1 phase at IC50 after 48 hrs using annexin V-FITC and propidium iodide staining based FACS analysis; format: functional
MCF7 [10] = experiment: Cytotoxicity against human MCF7 cells after 6 days by SRB colorimetric assay; format: functional, cell-based; conditions: MCF7, 144 h
MCF7 [11] = experiment: Induction of apoptosis in human MCF7 cells assessed viable cells at IC50 after 48 hrs using annexin V-FITC staining by flow cytometry; format: functional; how it was run: as §2
MCF7 [12] = experiment: Induction of apoptosis in human MCF7 cells assessed necrotic cells at IC50 after 48 hrs using annexin V-FITC staining by flow cytometry; format: functional; how it was run: as §2
HT-29 [13] = experiment: Down regulation of SLC28A2 gene expression in human HT-29 cells at IC50 after 48 hrs by cDNA microarray technique relative to control; format: functional
HT-29 [14] = experiment: Upregulation of PMP22 gene expression in human HT-29 cells at IC50 after 48 hrs by cDNA microarray technique relative to control; format: functional
[15] = Therapeutic index, ratio of IC50 for rat IEC-6 cells to IC50 for human HT-29 cells; format: cell-based; conditions: IEC-6 cells (normal) versus HT-29 cells (cancer), read-out: Ratio IC50; how it was run: as §1
HT-29 [16] = experiment: Cell cycle arrest in human HT-29 cells assessed as accumulation at S phase at IC50 after 48 hrs using […] propidium iodide staining based FACS analysis; format: functional
HT-29 [17] = experiment: Induction of apoptosis in human HT-29 cells assessed necrotic cells at IC50 after 48 hrs using annexin V-FITC staining by flow cytometry; format: functional; how it was run: as §2
HT-29 [18] = experiment: Cell cycle arrest in human HT-29 cells assessed as accumulation at G0/G1 phase at IC50 after 48 hrs using […] propidium iodide staining based FACS analysis; format: functional
MCF7 [19] = experiment: Induction of apoptosis in human MCF7 cells assessed early apoptotic cells at IC50 after 48 hrs using annexin V-FITC staining by flow cytometry; format: functional; how it was run: as §2
MCF7 [20] = experiment: Down regulation of TSSK6 gene expression in human MCF7 cells at IC50 after 48 hrs by cDNA microarray technique relative to control; format: functional
HT-29 [21] = experiment: Induction of apoptosis in human HT-29 cells assessed late apoptotic cells at IC50 after 48 hrs using annexin V-FITC staining by flow cytometry; format: functional; how it was run: as §2
MCF7 [22] = experiment: Down regulation of ZNF189 gene expression in human MCF7 cells at IC50 after 48 hrs by cDNA microarray technique relative to control; format: functional
HT-29 [23] = experiment: Down regulation of FLJ25476 gene expression in human HT-29 cells at IC50 after 48 hrs by cDNA microarray technique relative to control; format: functional; how it was run: as §3
[24] = Cytotoxicity against rat IEC-6 cells after 6 days by SRB colorimetric assay; format: cell-based; conditions: IEC-6, 144 h
HT-29 [25] = experiment: Cytotoxicity against human HT-29 cells after 6 days by SRB colorimetric assay; format: functional, cell-based; conditions: HT-29, 144 h
HT-29 [26] = experiment: Induction of apoptosis in human HT-29 cells assessed early apoptotic cells at IC50 after 48 hrs using annexin V-FITC staining by flow cytometry; format: functional; how it was run: as §2
MCF-10A = experiment: Cytotoxicity against human MCF10A cells after 6 days by SRB colorimetric assay; format: cell-based; conditions: 144 h
MCF7 [27] = experiment: Down regulation of TAS2R40 gene expression in human MCF7 cells at IC50 after 48 hrs by cDNA microarray technique relative to control; format: functional
HT-29 [28] = experiment: Down regulation of RHOV gene expression in human HT-29 cells at IC50 after 48 hrs by cDNA microarray technique relative to control; format: functional
How it was run: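 HT-29 cells were grown in DMEM with 10% heat-inactivated FBS at 37 °C under 5% CO2. Cultures of 8 × 10⁶ cells were treated for 48 h; controls got DMSO at ≤0.1% v/v final. Cells were detached with PBS-EDTA and total RNA was extracted with trizol/chloroform and RNeasy columns with on-column DNase. RNA was quantified by OD 260/280 before cDNA microarray comparison with control.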

HT-29 [29] = experiment: Down regulation of HIRA gene expression in human HT-29 cells at IC50 after 48 hrs by cDNA microarray technique relative to control; format: functional; how it was run: as §3
MCF7 [30] = experiment: Upregulation of UNQ739 gene expression in human MCF7 cells at IC50 after 48 hrs by cDNA microarray technique relative to control; format: functional
HT-29 [31] = experiment: Down regulation of HKE2 gene expression in human HT-29 cells at IC50 after 48 hrs by cDNA microarray technique relative to control; format: functional; how it was run: as §3
HT-29 [32] = experiment: Down regulation of POLE gene expression in human HT-29 cells at IC50 after 48 hrs by cDNA microarray technique relative to control; format: functional

SMILES	selectivity ratio [1]	Activity (HT-29 [2]) [%]	Activity (HT-29 [3]) [%]	Activity (MCF7 [5]) [%]	Activity (MCF7 [6]) [%]	fold change (FC) (MCF7 [7])	Activity (MCF7 [8]) [%]	Activity (MCF7 [9]) [%]	Activity (MCF7 [11]) [%]	Activity (MCF7 [12]) [%]	selectivity ratio [15]	Activity (HT-29 [16]) [%]	Activity (HT-29 [17]) [%]	Activity (HT-29 [18]) [%]	Activity (MCF7 [19]) [%]	Activity (HT-29 [21]) [%]	IC50 [24] [µM]	IC50 (HT-29 [25]) [µM]	Activity (HT-29 [26]) [%]	IC50 (MCF-10A) [µM]	other results
COC(CN(c1ccccc1CO)S(=O)(=O)c1ccccc1[N+](=O)[O-])n1cnc2ncnc(Cl)c21 (racemic)	1.92	54.93	12.7	23.94	48.49	-2.01	10.98	65.09	20.36	24.79	3.69	10.5	8.33	71.58	6.36	15.64	12.1	3.28	21.1	6.23	fold change (FC) (MCF7 [4]): -2.27; IC50 (MCF7 [10]): 3.25 µM; fold change (FC) (HT-29 [13]): -3.32; fold change (FC) (HT-29 [14]): 2.54; fold change (FC) (MCF7 [20]): -2.43; fold change (FC) (MCF7 [22]): -2.17; fold change (FC) (HT-29 [23]): -2.11
O=C(OCC1c2ccccc2-c2ccccc21)N1CC(n2cnc3c(Cl)ncnc32)OCc2ccccc21 (racemic)	3.19	59.69	14.9	22.43	72.81	-2.02	13.18	64.39	5.07	14.85	2.99	14.7	8.61	74.68	7.27	13.63	10.1	3.38	18.07	2.14	fold change (FC) (MCF7 [27]): -2.85; fold change (FC) (HT-29 [28]): -2.07; fold change (FC) (HT-29 [29]): -2.35; fold change (FC) (MCF7 [30]): 4.07; fold change (FC) (HT-29 [31]): -2; fold change (FC) (HT-29 [32]): -2.12
